Laboratory results taken from ChEMBL document CHEMBL5038608, “Design, synthesis, and biological evaluation of novel pyrrolidinone small-molecule Formyl peptide receptor 2 agonists” (Eur J Med Chem, 2021).
pEC50: −log10 of the molar value. In brackets after ≈: the same amount, converted by molar mass. Activity calls are given as the source filed them. The calls are words filed in the database; no cut-off is given here.

Assays:
[1] = target: T1, N-formyl peptide receptor 2 (Homo sapiens) (UniProt P25090); experiment: (§1) Agonist activity at FPRL1 (unknown origin) expressed in CHO-K1 cells assessed as stimulation of beta-arrestin recruitment incubated for 150 mins by beta-galactosidase based PathHunter assay; format: functional, cell-based
T1 sequence (whole entry): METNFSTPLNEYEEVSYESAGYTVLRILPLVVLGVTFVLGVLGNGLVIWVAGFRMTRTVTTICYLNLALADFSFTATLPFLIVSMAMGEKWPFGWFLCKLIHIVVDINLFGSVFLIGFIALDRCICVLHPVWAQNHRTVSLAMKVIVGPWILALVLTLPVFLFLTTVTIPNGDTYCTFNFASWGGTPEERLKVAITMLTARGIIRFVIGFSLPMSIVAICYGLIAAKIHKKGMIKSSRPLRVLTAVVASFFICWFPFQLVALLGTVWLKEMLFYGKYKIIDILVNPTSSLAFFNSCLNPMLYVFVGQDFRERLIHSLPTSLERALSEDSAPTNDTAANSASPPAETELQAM
Procedure, shortened: (§2)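 PathHunter CHO-K1 FPRL1 cells expressing β-gal enzyme-fragment complementation, 5000 cells/well, held overnight at 37 °C. Stimulated with half-log serial dilutions of compounds (10 mM stocks in PBS) for 150 min at 37 °C. High control was WKYMVm at 100 nM. Detection reagent added for 60 min at RT in the dark, then chemiluminescence read.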

[2] = Microsomal stability in mouse liver microsomes assessed as half life at 1 uM preincubated for 5 mins followed by NADPH regenerating system addition measured after 30 mins by LC-MS/MS analysis; format: ADME, Microsome; conditions: t1/2, time 35 min
Procedure, shortened: (§3)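 Human or mouse liver microsomes (0.2 mg/mL protein) with compound at 1 µM final, pre-incubated 5 min at 37 °C. Reaction started with NADPH generating solution and agitated at 37 °C, with samples quenched up to 30 min. Centrifuged; supernatant analysed in triplicate by LC-MS.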

[3] = Kinetic solubility of compound in PBS at pH 7.4 by UV-VIS absorption spectrophotometry analysis; format: physicochemical; conditions: PBS, read-out: Kinetic_solubility
Procedure, shortened: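 A 10 mM DMSO stock was diluted into PBS pH 7.4 at a target of 200 µM (final PBS:DMSO 98:2), in triplicate. Agitated 500 rpm for 90 min, then filtered. Filtrate diluted to PBS:DMSO 80:20 and its UV absorbance compared against a 200–6.75 µM standard series to give the concentration remaining in solution.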

[4] = target: T1, N-formyl peptide receptor 2 (Homo sapiens); experiment: Agonist activity at FPRL1 (unknown origin) expressed in CHO-K1 cells assessed as stimulation of beta-arrestin recruitment […] incubated for 150 mins by beta-galactosidase based PathHunter assay; format: functional, cell-based
Procedure, shortened: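 PathHunter CHO-K1 FPRL1 cells carry complementing β-galactosidase fragments. Plated at 5000/well, held 1 h RT, then overnight at 37 °C. Compounds were half-log serially diluted from 10 mM stocks in PBS. Stimulation 150 min at 37 °C; W-peptide (WKYMVm, 100 nM) was the high control. Detection reagent added for 60 min RT in the dark, with chemiluminescence read-out.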

[5] = Microsomal stability in human liver microsomes assessed as half life at 1 uM preincubated for 5 mins followed by NADPH regenerating system addition measured after 30 mins by LC-MS/MS analysis; format: ADME, Microsome; conditions: t1/2, time 35 min; procedure, shortened: as §3
[6] = Distribution coefficient, logD of compound at pH 7.4 by shake flask method based LC-MS/MS analysis; format: physicochemical; conditions: octanol/water, read-out: logD
Procedure, shortened: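 Shake-flask method: compound diluted from 10 mM DMSO stock into equal volumes of octanol and PBS, final concentration 100 µM. Shaken 12 h, then centrifuged. Both layers analysed in triplicate by LC-MS/MS (MRM, C8 UPLC). LogD = log10 of the octanol/buffer peak-area ratio.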

[7] = target: T2, N-formyl peptide receptor 2 (Homo sapiens, UniProt P25090); experiment: Agonist activity at FPRL1 (unknown origin) expressed in CHO-K1 cells assessed as increase in calcium mobilization incubated for 2.5 hrs by cellular based FLIPR assay; format: functional, cell-based; conditions: read-out: EC50
T2 sequence (P25090 whole entry): T1 sequence (whole entry)
Procedure, shortened: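 CHO-K1 cells overexpressing hFPR2, plated at 20,000 cells/well in F-12 with 10% FBS and held overnight at 37 °C. Loaded with FLIPR Calcium 6 dye for 2 h at 37 °C, then 30 min at RT in the dark. Compounds were half-log serially diluted from 10 mM stocks in HBSS/20 mM HEPES. Cytosolic Ca2+ rise read on FLIPR Tetra. WKYMVm served as control.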

[8] = target: T2, N-formyl peptide receptor 2; experiment: as §1; format: functional, cell-based; conditions: read-out: EC50; procedure, shortened: as §2
[9] = AUC extrapolated in C57BL6 mouse at 10 mg/kg, ip; format: ADME, organism-based; conditions: in vivo
Procedure, shortened: (§4)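 Male C57BL6 mice, single intraperitoneal dose of 10 mg/kg as a clear solution in DMSO 10%/PEG400 35%/PG 25%/water 30%. 12 mice used: 9 dosed, 3 for blank plasma. Each mouse bled three times. Plasma concentration measured at eight time points over 24 h.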

[10] = target: T1, N-formyl peptide receptor 2 (Homo sapiens); experiment: Agonist activity at FPRL1 (unknown origin) expressed in CHO-K1 cells assessed as increase in calcium mobilization […] incubated for 2.5 hrs by cellular based FLIPR assay; format: functional, cell-based; conditions: filed as agonist, time 0.067 hrs, in the assay text read “measured for 240 s” for “incubated for 2.5 hrs”
Procedure, shortened: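 CHO-K1 cells overexpressing human FPR2 (PathHunter FPRL1 line), plated at 20,000/well in F-12 with 10% FBS and held 1 h RT, then overnight at 37 °C. Calcium 6 dye loaded 2 h at 37 °C, then 30 min RT in the dark. Compounds were half-log serially diluted from 10 mM stocks in HBSS with 20 mM HEPES. Cytosolic Ca2+ rise read on FLIPR Tetra.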

[11] = system: Neutrophil; experiment: Inhibition of cell adhesion in human Neutrophils assessed as reduction on neutrophil at 1 to 100 uM incubated for 30 mins by DAPI staining based immunofluorescence assay; format: functional; conditions: dose 1-100 µM
Procedure, shortened: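 Neutrophils isolated from healthy donor blood (Polymorphprep) and suspended in HBSS/20 mM HEPES/0.25% BSA/Ca2+, pH 7.4, at 0.5 × 10⁶/mL. Pre-incubated with agonists (final 1:5 dilution) 30 min at 37 °C. Then adhered 20 min at 37 °C on plates coated with P-selectin and ICAM-1 (1 µg/mL each), BSA-blocked. PFA-fixed and DAPI-stained; four images per well counted. 3 independent experiments × 3 technical replicates.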

[12] = MRT(0 to t) in C57BL6 mouse at 10 mg/kg, ip; format: ADME, organism-based; conditions: in vivo; procedure, shortened: as §4
[13] = AUC (0 to infinity) in C57BL6 mouse at 10 mg/kg, ip; format: ADME, organism-based; parameters: time infinity, route intraperitoneal, dose 10 mg/kg; conditions: in vivo
[14] = Cmax in C57BL6 mouse at 10 mg/kg, ip measured upto 24 hrs; format: ADME, organism-based; parameters: route intraperitoneal, dose 10 mg/kg, time <=24; conditions: in vivo; procedure, shortened: as §4
[15] = target: T3, fMet-Leu-Phe receptor (Homo sapiens, UniProt P21462); experiment: Agonist activity at human FPR1 expressed in HEK293-A cells assessed as ERK phosphorylation level incubated for 5 mins by ELISA assay; format: functional, cell-based
T3 sequence (P21462 whole entry): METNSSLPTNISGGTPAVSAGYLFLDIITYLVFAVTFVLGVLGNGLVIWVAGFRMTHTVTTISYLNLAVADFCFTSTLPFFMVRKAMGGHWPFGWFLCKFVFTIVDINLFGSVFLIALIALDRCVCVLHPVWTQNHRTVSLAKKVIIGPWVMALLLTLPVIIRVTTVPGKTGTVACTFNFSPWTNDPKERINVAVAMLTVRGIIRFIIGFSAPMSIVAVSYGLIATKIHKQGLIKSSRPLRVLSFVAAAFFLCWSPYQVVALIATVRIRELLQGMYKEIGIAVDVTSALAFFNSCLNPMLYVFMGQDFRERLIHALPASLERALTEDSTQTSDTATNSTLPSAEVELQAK
Procedure, shortened: (§5)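 HEK293A cells stably transfected with human FPR1 or FPR2, seeded at 2 × 10⁴/well and grown 48 h. Serum-starved 3 h, then stimulated 5 min with compounds in serum-free DMEM, top concentration 30 µM, 1/3 serial dilutions. Lysed in ice-cold buffer; p-ERK1/2 (pT202/Y204) measured by SimpleStep ELISA (OD). Expressed as increment over basal.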

[16] = target: T4, fMet-Leu-Phe receptor (Homo sapiens) (UniProt P21462); experiment: Agonist activity at human FPR1 expressed in HEK293-A cells assessed as maximal ERK phosphorylation level at 30 uM incubated for 5 mins by ELISA assay; format: functional, cell-based
T4 sequence (whole entry): T3 sequence (P21462 whole entry)
Procedure, shortened: (§6)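 HEK293A cells stably transfected with human FPR1 or FPR2, in DMEM with 10% FCS, seeded 2×10⁴/well and grown 48 h. Serum-starved 3 h, then stimulated 5 min with compounds in serum-free DMEM (1/3 serial dilutions from top concentration). W peptide was the positive control. Lysed in ice-cold buffer. p-ERK1/2 (pT202/Y204) measured by ELISA OD and expressed as increment over basal per receptor.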

[17] = target: T2, N-formyl peptide receptor 2; experiment: Agonist activity at human FPR2 expressed in HEK293-A cells assessed as ERK phosphorylation level incubated for 5 mins by ELISA assay; format: functional, cell-based; procedure, shortened: as §5
[18] = AUC (0 to t) in C57BL6 mouse at 10 mg/kg, ip; format: ADME, organism-based; parameters: dose 10 mg/kg; conditions: in vivo
[19] = target: T1, N-formyl peptide receptor 2 (Homo sapiens); experiment: Agonist activity at human FPR2 expressed in HEK293-A cells assessed as maximal ERK phosphorylation level at 30 uM incubated for 5 mins by ELISA assay; format: functional, cell-based; conditions: filed as agonist; procedure, shortened: as §6
[20] = Tmax in C57BL6 mouse at 10 mg/kg, ip; format: ADME, organism-based; conditions: in vivo; procedure, shortened: as §4
[21] = Half life in C57BL6 mouse at 10 mg/kg, ip; format: ADME, organism-based; conditions: in vivo; procedure, shortened: as §4

| Structure (SMILES) | half-life at 1 µM [2] [min] | solubility kinetic [3] [µM] | half-life at 1 µM [5] [min] | logD [6] | pEC50 [7] | pEC50 [8] | Emax [16] | pEC50 [17] | Emax [19] [%] | further results |
| --- | --- | --- | --- | --- | --- | --- | --- | --- | --- | --- |
| CC(C)n1cc(N2CCC(NC(=O)Nc3ccc(Br)cc3)C2=O)cn1 (configuration not stated) | 159 | 1 (≈ 0.406 µg/mL) | 322 | 3.7 | 6.05 |  |  |  |  | Emax [1]: inactive; Emax [4]: inactive |
| O=C(Nc1ccc(Br)cc1)NC1CCN(c2ccccc2)C1=O (configuration not stated) | > 400 | 15 (≈ 5.61 µg/mL) | > 400 | > 4 | 6.37 | 6.52 | 15% | 5.13 | 69 | %AUCextra [9]: 18.17%; Emax [10]: 73%; Activity [11]: Dose-Dependent Effect; MRT last [12]: 9.2 h; AUC(0-inf) [13]: 35000 ng·h/mL; Cmax [14]: 3610 ng/mL; pEC50 ([15]; read-out: EC50): 5.76; AUC(0-t) [18]: 28600 ng·h/mL; Tmax [20]: 15 min; half-life [21]: 565 min |
| Cc1nn(C)cc1N1CCC(NC(=O)Nc2ccc(Br)cc2)C1=O (configuration not stated) | 172 | 9 (≈ 3.53 µg/mL) | 183 | 2.6 | 6.85 | 6.13 | inactive | 5.31 | 90 | Emax ([4]; filed as agonist): 98%; EC50 ([15]; hek293-a): Not Active |
